Experimental data pooled from the literature.
Protocols differ between the studies behind these lines.
Effect on: microbial growth

| SMILES | organism | technique | strain | time | MIC |
| --- | --- | --- | --- | --- | --- |
| CCCCCCCCCCN1CCNCC1 | Lodderomyces parapsilosis | broth dilution | ATCC22019 | 48 h | 15.6 µg/mL |
| Cc1ccc(C)n1-c1ccc(-c2nnc(-c3ccc(N(C)C)cc3)[nH]2)cc1 | Aspergillus niger | broth dilution | ATCC6275 |  | 62.5 µg/mL |
| CC[C@H](C)C[C@H](C)CCCCCCCCC(=O)N[C@H]1C[C@@H](O)[C@@H](NCCN)NC(=O)[C@@H]2[C@@H](O)CCN2C(=O)[C@H]([C@H](O)CCN)NC(=O)[C@H]([C@H](O)[C@@H](O)c2ccc(O)cc2)NC(=O)[C@@H]2C[C@@H](O)CN2C(=O)[C@H]([C@@H](C)O)NC1=O | Lodderomyces parapsilosis | broth dilution | ATCC22019 | 48 h | 1.95 µg/mL |
| Cc1ncc([N+](=O)[O-])n1CCO | Bacteroides fragilis | agar dilution |  | 48 h | 1 µg/mL |
| Cc1ccc2nc(-c3ccccc3O)[nH]c2c1 | Aspergillus niger |  | ATCC16404 |  | 512 µg/mL |
| CCCCCCCCCCCCCCN1CCNCC1 | Lodderomyces parapsilosis |  | ATCC22019 |  | 0.975 µg/mL |
| Cc1ccc2nc(-c3ccc([N+](=O)[O-])cc3)[nH]c2c1 | Aspergillus niger |  | ATCC16404 |  | 512 µg/mL |
| Cc1ccc(C)n1-c1ccc(-c2nnc(-c3ccccc3[N+](=O)[O-])[nH]2)cc1 | Aspergillus niger | broth dilution | ATCC6275 |  | 31.2 µg/mL |
| O=[N+]([O-])c1ccc(-c2nc3ccccc3n2Cc2ccccc2)cc1 | Aspergillus niger |  | ATCC16404 |  | 64 µg/mL |
| Cc1ccc(C)n1-c1ccc(-c2nnco2)cc1 | Aspergillus niger | broth dilution | ATCC6275 |  | 125 µg/mL |
| C=CCn1c(-c2ccc([N+](=O)[O-])cc2)nc2ccccc21 | Aspergillus niger |  | ATCC16404 |  | 256 µg/mL |
| Cc1ccc(C)n1-c1ccc(-c2nnc(-c3ccccc3Cl)[nH]2)cc1 | Aspergillus niger | broth dilution | ATCC6275 |  | 8 µg/mL |
| Fc1ccc(C2(Cn3cncn3)CO2)c(F)c1 (stereo not shown) | Lodderomyces parapsilosis | broth dilution | ATCC22019 | 48 h | > 31.3 µg/mL |
| CC1=NN(CNc2ccc(C(=O)O)cc2)C(=O)C1=NNn1c(-c2ccccc2)nc2ccccc2c1=O | Aspergillus niger | broth dilution |  |  | 50.5 µM |
| C=CCn1c(-c2ccc(OC)c(OC)c2)nc2ccccc21 | Aspergillus niger |  | ATCC16404 |  | 512 µg/mL |
| CCCCCCCCCCCCN1CCNCC1 | Lodderomyces parapsilosis |  | ATCC22019 |  | 1.95 µg/mL |
| O=C1NN=C(N=Cc2ccc(O)c(O)c2)C1=NNn1c(-c2ccccc2)nc2ccccc2c1=O | Aspergillus niger | broth dilution |  |  | 107 µM |
| c1ccc2c(-c3nc4ccccc4[nH]3)c3ccccc3cc2c1 | Aspergillus niger |  | ATCC16404 |  | 256 µg/mL |
| CCCCCCCCCCCCCN1CCN(CC(O)(Cn2cncn2)c2ccc(F)cc2F)CC1 (stereo not shown) | Lodderomyces parapsilosis | broth dilution | ATCC22019 | 48 h | < 0.24 µg/mL |
| CC[C@@H]([C@H](C)O)n1ncn(-c2ccc(N3CCN(c4ccc(OC[C@@H]5CO[C@@](Cn6cncn6)(c6ccc(F)cc6F)C5)cc4)CC3)cc2)c1=O | Aspergillus brasiliensis |  | ATCC16404 | 72 h | < 0.3 µM |
| CC1=NN(CNc2ccccc2[N+](=O)[O-])C(=O)C1=NNn1c(-c2ccccc2)nc2ccccc2c1=O | Aspergillus niger | broth dilution |  |  | 50.4 µM |
| Cc1ccc2nc(-c3ccc(Cl)cc3)[nH]c2c1 | Aspergillus niger |  | ATCC16404 |  | 256 µg/mL |
| O=c1[nH]c(NCc2ccc(Cl)c(Cl)c2)nc2ncn(CCN3CCOCC3)c12 | Bacteroides fragilis | agar dilution |  | 48 h | > 32 µg/mL |
| CCCCCCCCCCCN1CCN(CC(O)(Cn2cncn2)c2ccc(F)cc2F)CC1 (stereo not shown) | Lodderomyces parapsilosis | broth dilution | ATCC22019 | 48 h | 0.24 µg/mL |
| Cc1ccc2nc(-c3cccc(O)c3)[nH]c2c1 | Aspergillus niger |  | ATCC16404 |  | 128 µg/mL |
